The list is not random: actives were taken first. Their share in the collection is about 5.9%.
IDH1 mut inh: inhibitors of human IDH1 R132H. O75874. IDH1 R132H reductase, diaphorase/resazurin fluorescence, 60 min. actives 0.18% (n = 70,000). inhibition, % at 10 µM; in the data active means inhibition above about 34%; inconclusive means no clear call, values can overlap the other calls; inactive means below about 11%;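 further: 0% = DMSO and 100% = no enzyme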
Target sequence (O75874 whole entry R132H): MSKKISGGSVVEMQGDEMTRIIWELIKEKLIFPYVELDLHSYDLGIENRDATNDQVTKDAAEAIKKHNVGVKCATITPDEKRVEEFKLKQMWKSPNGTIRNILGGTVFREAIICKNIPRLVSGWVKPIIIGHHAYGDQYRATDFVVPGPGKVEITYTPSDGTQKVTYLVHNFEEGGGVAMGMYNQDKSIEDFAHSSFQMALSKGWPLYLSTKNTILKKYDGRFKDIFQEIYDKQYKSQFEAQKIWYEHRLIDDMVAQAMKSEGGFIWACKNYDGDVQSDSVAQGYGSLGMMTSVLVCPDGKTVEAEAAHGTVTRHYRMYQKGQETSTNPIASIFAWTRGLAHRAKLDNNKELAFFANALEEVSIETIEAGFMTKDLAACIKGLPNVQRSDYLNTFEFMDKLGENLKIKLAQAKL
Pf Dd2 growth: P. falciparum Dd2 growth inhibition. SYBR Green, 72 h; active compounds read low. activity change, % at 10 µM. actives 2.3% (n = 94,000); in the data active means activity change below about -80%; inconclusive means no clear call, values can overlap the other calls
KDM4C inh: inhibitors of human demethylase GASC-1 KDM4C | actives 0.15% (n = 96,000) | GST-KDM4C 2-372, H3K9me3 peptide, LANCE TR-FRET | inhibition, % at 12.5 µM;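 active means mean replicate inhibition above about 25%, with at least 55% of replicates also reaching it, limit read from the data, passing the limit was not always enough; inconclusive means only one of those two conditions met; inactive means neither condition met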
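Test system: N-terminal GST-fused human GASC-1 (KDM4C) fragment, residues 2-372; quantity: GASC-1 enzyme at 10 nM final in reaction; dosing: single dose; schedule: 30 min demethylation and 1 h detection at room temperature; signal: LANCE TR-FRET, excitation 340 nm, emissions 618 and 671 nm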
Tcruzi prolif: inhibitors of T. cruzi proliferation | T. cruzi beta-gal in NIH3T3, GalScreen luminescence, 90 h | inhibition, % at 8.34 µM | actives 5.9% (n = 77,000) | AID 624255;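 active means mean inhibition above about 93%, with at least 55% of replicates each passing it, limit read from the data, passing the limit was not always enough; inconclusive means only one of those two conditions holds; inactive means neither condition holds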
* = called active by the depositor; ? = inconclusive; / = no result shown.

SMILES	IDH1 mut inh	Pf Dd2 growth	KDM4C inh	Tcruzi prolif
COc1ccc(S(=O)(=O)N(C)C[C@@H]2Oc3cc(C#CC4CCCCC4)ccc3S(=O)(=O)N([C@H](C)CO)C[C@@H]2C)cc1	/	-76	0	79
C[C@@H]1CCCCO[C@H](CN(C)C(=O)Nc2ccc(F)cc2)[C@@H](C)CN([C@H](C)CO)C(=O)c2cc(NC(=O)Nc3cccc4ccccc34)ccc2O1	/	-23	-1	72
COc1ccc(C#Cc2ccc3c(c2)[C@H]2[C@H](CCN2C(=O)c2ccccn2)[C@H](CO)N3)cc1	/	-88*	-2	/
COc1ccc(NC(=O)Nc2ccc3c(c2)C(=O)N([C@H](C)CO)C[C@@H](C)[C@H](CN(C)Cc2ccccc2)OCCCC[C@H](C)O3)cc1	1	-51	0	93
COc1cccc(C#Cc2ccc([C@@H]3[C@H](C#N)N(C(=O)C4CCC4)[C@H]3CO)cc2)c1	/	-50	0	89
C[C@@H]1CCCCO[C@H](CN(C)C(=O)Nc2ccc(C(F)(F)F)cc2)[C@@H](C)CN([C@H](C)CO)C(=O)c2cc(NC(=O)Nc3cccc4ccccc34)ccc2O1	5	-82*	-1	43
Cc1ccc(NC(=O)Cn2cnc3ccccc3c2=O)cc1C	1	/	/	/
COc1ccc(NC(=O)C(C)N(c2ccc(Cl)cc2)S(C)(=O)=O)cc1OC (stereo not given)	0	/	/	/
O=C(COc1ccccc1[N+](=O)[O-])Nc1ccc2oc(-c3ccc(Cl)cc3Cl)nc2c1	0	/	/	/
C[C@@H]1CN([C@@H](C)CO)C(=O)c2ccccc2-c2ccccc2CO[C@H]1CN(C)C(=O)Nc1cccc(F)c1	/	-83*	2	22
Cc1ccccc1S(=O)(=O)N(C)C[C@H]1OCc2ccccc2-c2ccccc2C(=O)N([C@H](C)CO)C[C@H]1C	-6	-86*	-1	93
COc1ccc(S(=O)(=O)Nc2ccc3c(c2)C(=O)N([C@@H](C)CO)C[C@@H](C)[C@H](CN(C)C(=O)Nc2ccccc2)OCCCC[C@@H](C)O3)cc1	/	-44	1	111*
CO[C@H]1CN(C)C(=O)c2ccc(NC(=O)c3cccc(F)c3)cc2OC[C@H](C)N(C)C[C@H]1C	2	-52	38*	-36
C[C@@H]1CCCCO[C@@H](CN(C)Cc2ccc3c(c2)OCO3)[C@H](C)CN([C@H](C)CO)C(=O)c2cc(NC(=O)Nc3cccc4ccccc34)ccc2O1	1	-91*	-6	45
CC(C)CC#Cc1ccc([C@@H]2[C@H](CO)N3CCCCN(S(=O)(=O)Cc4ccccc4)C[C@@H]23)cc1	/	-84*	-2	93
O=C(C1CCCC1)N1CC[C@@H]2[C@H]1c1cc(-c3cccc(F)c3)ccc1N[C@@H]2CO	/	-82*	12	/
O=C(Nc1ccccc1)NC1CC(C(=O)O)Nc2cc(Cl)cc(Cl)c21 (stereo not given)	0	/	/	/
C[C@H]1CCCCO[C@@H](CN(C)Cc2ccc(C(F)(F)F)cc2)[C@@H](C)CN([C@@H](C)CO)C(=O)c2cc(NC(=O)CCCN(C)C)ccc2O1	-4	-85*	3	73
Cc1ccc2oc(-c3cccc(NC(=O)COc4ccc5ccccc5c4)c3)nc2c1	0	/	/	/
N#C[C@H]1[C@H](c2ccc(C#CC3CCCCC3)cc2)[C@@H](CO)N1C(=O)Nc1ccc(F)cc1	/	-86*	1	/
COc1ccc(NC(=O)N(C)C[C@H]2Oc3c(NC(=O)CCCCCC(=O)Nc4ccccc4N)cccc3C(=O)N([C@H](C)CO)C[C@H]2C)cc1	0	-87*	2	/
C[C@H]1CN([C@@H](C)CO)C(=O)Cc2cc(NC(=O)Cc3ccccc3)ccc2O[C@@H]1CN(C)Cc1ccc(C(=O)Nc2ccccc2N)cc1	/	-88*	-1	/
COc1cccc(CN2CC3(CCN(CC4CC4)CC3)c3c([nH]c4cc(OC)ccc34)[C@H]2CO)c1	/	-92*	2	/
COc1ccccc1NC(=O)CSc1n[nH]c(-c2ccncc2)n1	0	/	/	/
COc1ccc2c3c(n(C)c2c1)[C@@H](CO)NCC31CN(C(=O)c2cccc(F)c2)C1	/	-82*	0	/
COc1ccc(CN(C)C[C@@H]2OCCCC[C@H](C)Oc3ccc(NC(=O)Nc4ccc(C(F)(F)F)cc4)cc3C(=O)N([C@@H](C)CO)C[C@@H]2C)cc1	/	-87*	/	96
